Experiment [1] is described as follows: reducers of endogenous Her2 protein level, primary screen, SKBR3 breast tumor cells, AlphaScreen, ATP viability (AID 461;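 active = Her2 level under about 52% in both replicate screens, with viability over 70% of control, limit read from the data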;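 as to Her2 level: lower value means less Her2 protein in the cells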;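 as to viability: percent of carrier control wells set as 100% viability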). The settings on record: 18-24 h, measured here: SKBR3 viability, ATP luminescence, at 10 µM. On the technique in general: In Alpha technology, singlet oxygen from a donor bead excites a nearby acceptor bead.
Experiment [2] concerns the target Receptor tyrosine-protein kinase erbB-2 (Homo sapiens) (UniProt P04626). The experiment is described as above. The conditions noted are these: 18-24 h, at 10 µM, stronger effect = lower value.
Experiment [3] is described as follows: SK-BR-3 cell growth inhibitors, pilot screen, 24 h, human (AID 572;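 active = viability at or below 10% of carrier control in both of two separate runs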;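 also: compound exposure lasted between 18 and 24 h rather than exactly 24 h; 100% = carrier-treated control wells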). The conditions noted are these: SK-BR-3 viability, CellTiter-Glo luminescence, at 10 µM, stronger effect = lower value. In general terms: Cellular ATP, detected with luciferase, serves as a proxy for viable cell number.
Experiment [4] can be described thus: HUVEC growth inhibition – cell-based, human, primary screen (AID 575;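 active = viability at or below 30% in both replicate assays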;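 also: 100% = median of untreated cell wells with 0.1% DMSO on each plate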). The conditions noted are these: HUVEC proliferation, CellTiter-Glo luminescence, 72 h; at 10 µM; stronger effect = lower value. In outline:
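System: primary human umbilical vein endothelial cells; Quantity: 1250 endothelial cells in each well; Buffer or medium: supplemented EBM, 2% fetal bovine serum; Doses: one dose, 10 µM final, 0.1% DMSO; Incubation: 72 h compound incubation; Technique: ATP-based CellTiter-Glo luminescent read; Evaluation: percent of median DMSO-control luminescence; Controls: vehicle and MePR control wells.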

Experiment [5] in a line: growth inhibitors of H69AR lung tumor, primary screen, human, duplicate replicates (AID 580;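 active = viability at or under a set limit in both replicates, limit being median viability minus 3 SD, cut at about 48% in these data, passing the limit was not always enough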;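 also: 100% = mean luminescence of untreated wells and 0% = no signal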). The conditions noted are these: H69AR lung tumor cells viability, ATP luminescence, 72 h; at 10 µM; stronger effect = lower value.
Experiment [6] is described as follows: reversal of MRP1-mediated doxorubicin resistance, pilot screen, H69AR cells, doxorubicin co-treatment (AID 601). The conditions noted are these: CellTiter-Glo, 72 h, at 10 µM; for differential viability (reversal): stronger effect = higher value.
The nature of experiment [7]: 384-well plate pilot, post-Golgi transport modulator project, inhibition of yeast transport mutant growth (AID 636; in the data active = inhibition above about 31%). The conditions noted are these: absorbance 615 nm, about 18 h, stronger effect = higher value.
A short description of experiment [8]: growth suppression of yeast trafficking mutant, preliminary HTS, modulators of trafficking downstream of Golgi apparatus project, 1536-format plate, OD 615 nm (AID 637; in the data active = inhibition above about 30%). The conditions noted are these: yeast transport mutant growth, absorbance 615 nm, 18 h; stronger effect = higher value.
[9] abbreviates: H69AR cells + 2 uM doxorubicin, measured here: viability with 2 uM doxorubicin, stronger effect = lower value.
Setting [10] is: H69AR cells, compound alone cytotoxicity.

Active and inactive are the calls of the source.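 The calls were made as follows, unless noted: active = viability loss from added drug above about 55%, and viability with drug at most 40%, in both replicates (limit read from the data, passing the limit was not always enough); inconclusive = both conditions met in only one replicate; inactive = neither replicate meets both conditions.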

Chain of Receptor tyrosine-protein kinase erbB-2 (Homo sapiens) (P04626 whole entry, looked up): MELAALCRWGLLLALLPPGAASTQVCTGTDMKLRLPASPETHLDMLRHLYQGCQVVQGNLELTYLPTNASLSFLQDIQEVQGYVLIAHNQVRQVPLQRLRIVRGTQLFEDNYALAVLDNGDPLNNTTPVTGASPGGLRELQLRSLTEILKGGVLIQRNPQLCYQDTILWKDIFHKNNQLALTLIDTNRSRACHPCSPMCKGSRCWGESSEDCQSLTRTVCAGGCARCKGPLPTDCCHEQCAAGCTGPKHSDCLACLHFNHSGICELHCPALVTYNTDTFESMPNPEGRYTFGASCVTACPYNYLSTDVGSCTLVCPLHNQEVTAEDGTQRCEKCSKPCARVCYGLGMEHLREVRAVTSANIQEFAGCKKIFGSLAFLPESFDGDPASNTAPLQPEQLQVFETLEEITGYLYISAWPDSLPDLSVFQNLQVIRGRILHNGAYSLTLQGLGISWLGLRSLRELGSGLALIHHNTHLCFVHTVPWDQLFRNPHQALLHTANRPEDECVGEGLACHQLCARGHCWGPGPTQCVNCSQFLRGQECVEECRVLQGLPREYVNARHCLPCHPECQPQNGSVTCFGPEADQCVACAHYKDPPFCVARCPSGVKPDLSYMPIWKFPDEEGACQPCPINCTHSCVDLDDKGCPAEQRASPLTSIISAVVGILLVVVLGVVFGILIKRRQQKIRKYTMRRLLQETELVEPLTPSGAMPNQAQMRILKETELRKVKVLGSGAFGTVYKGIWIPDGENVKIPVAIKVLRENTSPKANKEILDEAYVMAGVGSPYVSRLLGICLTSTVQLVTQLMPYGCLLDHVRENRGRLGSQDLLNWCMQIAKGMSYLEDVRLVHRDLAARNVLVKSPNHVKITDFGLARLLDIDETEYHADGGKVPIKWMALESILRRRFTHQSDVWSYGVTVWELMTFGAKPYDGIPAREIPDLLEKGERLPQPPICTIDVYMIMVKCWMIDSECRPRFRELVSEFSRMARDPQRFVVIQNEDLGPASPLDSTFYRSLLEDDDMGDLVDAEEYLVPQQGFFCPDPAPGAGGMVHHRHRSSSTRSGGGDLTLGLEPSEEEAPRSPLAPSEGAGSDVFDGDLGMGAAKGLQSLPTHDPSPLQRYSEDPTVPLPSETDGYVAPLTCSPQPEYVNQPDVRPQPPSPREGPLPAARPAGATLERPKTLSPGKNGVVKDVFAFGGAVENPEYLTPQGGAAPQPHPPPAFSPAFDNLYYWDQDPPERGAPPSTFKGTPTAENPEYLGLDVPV

Usually viability stands for a read-out of living cells in per cent, often relative to untreated cells. As usually defined, the inhibition is the change of the read-out against control, counted positive when it falls. On to `COc1cccc(-c2nnc3sc(-c4ccc(C)cc4)nn23)c1`, for which the viability in experiment [1] is 103%; in experiment [3] it was 103% (inactive); in experiment [4], 57% (inactive); in experiment [5] it was 17.3% (active); in experiment [6] (setting [9]) it was 78.8%; in experiment [6] (setting [10]), 17.3%. For the same compound, in experiment [2], the Her2 level was 81% (inactive). Besides, in experiment [6] (H69AR cells + 2 uM doxorubicin), the differential viability (reversal) was -61.5% (inactive). Moreover, the inhibition in experiment [7] is -5.92% (inactive); in experiment [8], -4.03% (inactive).

Consider `CCOC(=O)c1sc(N)c(C(=O)OCC)c1COC(=O)C1CC(=O)N(Cc2ccco2)C1` (stereo not given), for which the viability in experiment [1] is 91.5%; in experiment [3], 91.5% (inactive); in experiment [4], 80.7% (inactive); in experiment [5] it was 72.4% (inactive); in experiment [6] (setting [9]), 49.8%; in experiment [6] (setting [10]) it was 72.4%. Besides, the Her2 level in experiment [2] is 113% (inactive). For the same compound, the differential viability (reversal) in experiment [6] (H69AR cells + 2 uM doxorubicin) is 22.6% (inactive). The results for the inhibition in experiment [7] and in experiment [8] were -7.6% (inactive) and -8.71% (inactive), respectively.

Consider `CCOc1ccc(-n2cc(C(=O)N3CCN(C)CC3)c3cc(OC)c(OC)cc3c2=O)cc1`, for which the viability was 87% in experiment [1]; 87% (inactive) in experiment [3]; 103% (inactive) in experiment [4]; 97.1% (inactive) in experiment [5]; 110% in experiment [6] (setting [9]); 97.1% in experiment [6] (setting [10]). Besides, in experiment [2], the Her2 level is 104% (inactive). Besides, the differential viability (reversal) in experiment [6] (H69AR cells + 2 uM doxorubicin) was -12.4% (inactive). Moreover, the inhibition in experiment [7] is 1.62% (inactive); in experiment [8], -0.16% (inactive).

Turning to `Cc1ccc(S(=O)(=O)N2CCC(C(=O)NCCN3CCCCCC3)CC2)cc1`, the viability in experiment [1] is 91%; in experiment [3], 91% (inactive); in experiment [4], 108% (inactive); in experiment [5] it was 103% (inactive); in experiment [6] (setting [9]), 84.6%; in experiment [6] (setting [10]) it was 103%. Also, in experiment [2], the Her2 level was 93.5% (inactive). In addition, in experiment [6] (H69AR cells + 2 uM doxorubicin), the differential viability (reversal) was 18.1% (inactive). Also, the inhibition in experiment [7] was 0.13% (inactive); in experiment [8] it was 2.13% (inactive).

Turning to `CCOC(=O)c1cccc(NC(=O)CSc2nnc(C3CCCCC3)n2C)c1`, the viability in experiment [1] was 91%; in experiment [3] it was 91% (inactive); in experiment [4], 92.3% (inactive); in experiment [5], 91.3% (inactive); in experiment [6] (setting [9]) it was 84.7%; in experiment [6] (setting [10]), 91.3%. In addition, the Her2 level in experiment [2] was 89% (inactive). For the same compound, the differential viability (reversal) in experiment [6] (H69AR cells + 2 uM doxorubicin) is 6.58% (inactive). For the same compound, the inhibition was -6.22% (inactive) in experiment [7] and -0.95% (inactive) in experiment [8].

In the case of `Cc1c(C(=O)N2CCOCC2)oc2ccc(S(=O)(=O)N3CCCC3)cc12`, the viability in experiment [1] is 95%; in experiment [3], 95% (inactive); in experiment [4] it was 94.3% (inactive); in experiment [5] it was 87.8% (inactive); in experiment [6] (setting [9]), 94%; in experiment [6] (setting [10]), 87.8%. In experiment [2], the Her2 level is 109% (inactive). In addition, the differential viability (reversal) in experiment [6] (H69AR cells + 2 uM doxorubicin) was -6.14% (inactive). In addition, the inhibition in experiment [7] is -6.35% (inactive); in experiment [8], -4.59% (inactive).

For `CCOC(=O)c1[nH]c2ccccc2c1NC(=O)c1ccco1`, the viability in experiment [1] was 102%; in experiment [3], 102% (inactive); in experiment [4], 106% (inactive); in experiment [5] it was 80.3% (inactive); in experiment [6] (setting [9]), 83.2%; in experiment [6] (setting [10]) it was 80.3%. In addition, the Her2 level in experiment [2] is 79% (inactive). For the same compound, in experiment [6] (H69AR cells + 2 uM doxorubicin), the differential viability (reversal) is -2.98% (inactive). Besides, the inhibition in experiment [7] was -7.03% (inactive); in experiment [8], 4.33% (inactive).

Regarding `CC1(C)CC(=O)C2=C(C1)OC(N)=C(C#N)C2C1CC=CCC1` (stereo not given), the viability is 108% in experiment [1]; 108% (inactive) in experiment [3]; 91.4% (inactive) in experiment [4]; 81.6% (inactive) in experiment [5]; 69.1% in experiment [6] (setting [9]); 81.6% in experiment [6] (setting [10]). The Her2 level in experiment [2] is 93% (inactive). In addition, the differential viability (reversal) in experiment [6] (H69AR cells + 2 uM doxorubicin) is 12.5% (inactive). In addition, the inhibition is -7.53% (inactive) in experiment [7] and -2.22% (inactive) in experiment [8].

Consider `CCOC(=O)Cn1nnnc1C(C(C)C)N(Cc1cc2c(C)cc(C)cc2[nH]c1=O)C1CCCC1` (stereo not given), for which the viability in experiment [1] is 98%; in experiment [3] it was 98% (inactive); in experiment [4], 58.6% (inactive); in experiment [5], 88.5% (inactive); in experiment [6] (setting [9]), 89.9%; in experiment [6] (setting [10]), 88.5%. The Her2 level in experiment [2] is 102% (inactive). In addition, the differential viability (reversal) in experiment [6] (H69AR cells + 2 uM doxorubicin) was -1.4% (inactive). Moreover, the inhibition in experiment [7] is -5.41% (inactive); in experiment [8], 16.6% (inactive).

For the compound `COc1ccccc1C(=O)n1nc(-c2ccc(Cl)cc2)nc1N`, the viability was 90% in experiment [1]; 90% (inactive) in experiment [3]; 78.7% (inactive) in experiment [4]; 71.2% (inactive) in experiment [5]; 84.9% in experiment [6] (setting [9]); 71.2% in experiment [6] (setting [10]). The Her2 level in experiment [2] was 74.5% (inactive). In addition, in experiment [6] (H69AR cells + 2 uM doxorubicin), the differential viability (reversal) was -13.7% (inactive). Besides, the results for the inhibition in experiment [7] and in experiment [8] were -5.06% (inactive) and -8.5% (inactive), respectively.

Take `O=C1CSC(=Nc2ccc(O)cc2)N1c1ccc(O)cc1`: the viability was 93% in experiment [1]; 93% (inactive) in experiment [3]; 89.2% (inactive) in experiment [4]; 91.4% (inactive) in experiment [5]; 81.6% in experiment [6] (setting [9]); 91.4% in experiment [6] (setting [10]). The Her2 level in experiment [2] was 89.5% (inactive). Moreover, in experiment [6] (H69AR cells + 2 uM doxorubicin), the differential viability (reversal) was 9.79% (inactive). For the same compound, the inhibition was -7.07% (inactive) in experiment [7] and -1.64% (inactive) in experiment [8].

Regarding `CC(=O)N1CCC(N(C(=O)Nc2ccc(C)c(C)c2)C2CCCC2)CC1`, the viability in experiment [1] was 92%; in experiment [3], 92% (inactive); in experiment [4], 90.4% (inactive); in experiment [5], 85.6% (inactive); in experiment [6] (setting [9]) it was 89.1%; in experiment [6] (setting [10]), 85.6%. Further, the Her2 level in experiment [2] was 102% (inactive). For the same compound, the differential viability (reversal) in experiment [6] (H69AR cells + 2 uM doxorubicin) was -3.42% (inactive). Also, the results for the inhibition in experiment [7] and in experiment [8] were -1.54% (inactive) and -5.33% (inactive), respectively.

Take `COc1cc(C)c(-c2cc(C(=O)O)c(C)o2)cc1C(C)C`: the viability in experiment [1] was 99.5%; in experiment [3], 99.5% (inactive); in experiment [4] it was 95.7% (inactive); in experiment [5] it was 91.8% (inactive); in experiment [6] (setting [9]), 85%; in experiment [6] (setting [10]), 91.8%. In experiment [2], the Her2 level is 88% (inactive). The differential viability (reversal) in experiment [6] (H69AR cells + 2 uM doxorubicin) is 6.8% (inactive). Further, the inhibition in experiment [7] is -3.87% (inactive); in experiment [8] it was -5.4% (inactive).

On to `N=c1c(C(=O)NCc2ccc(F)cc2)cc2c(=O)n3ccccc3nc2n1CCCN1CCOCC1`, for which the viability in experiment [1] was 95%; in experiment [3], 95% (inactive); in experiment [4] it was 82.8% (inactive); in experiment [5], 76.6% (inactive); in experiment [6] (setting [9]), 85.6%; in experiment [6] (setting [10]) it was 76.6%. Moreover, the Her2 level in experiment [2] is 74.5% (inactive). Besides, in experiment [6] (H69AR cells + 2 uM doxorubicin), the differential viability (reversal) is -8.96% (inactive). Moreover, the inhibition is 0.78% (inactive) in experiment [7] and 10.8% (inactive) in experiment [8].

These data come from PubChem BioAssay.
